In series [1] the test system is Mus musculus. Put plainly: Anticonvulsant activity in Albino Swiss CD1 mouse at 100 mg/kg, ip after 2 hrs by maximal electroshock test. Set-up: dose 100 mg/kg. Format: functional, organism-based. In outline: (§1)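 Male CD-1 mice, 16–26 g, in groups of 4, each mouse used once, were given 100 mg/kg ip (0.1 mL/10 g, methylcellulose vehicle). MES used 25 mA, 500 V, 50 Hz delivered by ear electrodes for 0.2 s, and absence of hindlimb tonic extension counted as protection. In scPTZ, mice without clonic convulsions over 30 min of observation counted as protected. Both tests were run 0.5 h or 2 h after dosing.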

Series [2] concerns Mus musculus. Put plainly: Neurological toxicity in Albino Swiss CD1 mouse at 100 mg/kg, ip after 0.5 hrs by rotarod test. Further details: dose 100 mg/kg, route intraperitoneal. The following applies: in vivo. The class given is organism-based. In outline:
(§2)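 Mice were trained on a 2 cm rod for 3 min, with unlimited trials, at least 24 h before testing. Each was then dosed ip at 100 mg/kg and tested at 10 rpm 0.5 h or 2 h later, in groups of 4. Failure to stay on the rod for at least 1 min indicated neurotoxicity.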
Background: In the rotarod test animals must keep their balance on a rotating rod.

Series [3] relates to Mus musculus. The experiment in a line: Anticonvulsant activity in Albino Swiss CD1 mouse at 100 mg/kg, ip after 2 hrs by subcutaneous pentylenetetrazole test. Format: functional, organism-based. Further details: dose 100 mg/kg. The procedure, abridged:
as §1

Series [4] relates to Mus musculus. The experiment in a line: Neurological toxicity in Albino Swiss CD1 mouse at 100 mg/kg, ip after 2 hrs by rotarod test. The class given is organism-based. Further details: dose 100 mg/kg, route intraperitoneal. To be noted: in vivo. In outline: as §2
For series [5], the system named is Mus musculus. The experiment in a line: Anticonvulsant activity in Albino Swiss CD1 mouse at 100 mg/kg, ip after 0.5 hrs by subcutaneous pentylenetetrazole test. The class given is functional, organism-based. Further details: dose 100 mg/kg. The procedure, abridged: as §1
Series [6] deals with Mus musculus. Put plainly: Anticonvulsant activity in Albino Swiss CD1 mouse at 100 mg/kg, ip after 0.5 hrs by maximal electroshock test. The class given is functional, organism-based. Set-up: dose 100 mg/kg. In outline: as §1
(In general: The maximal electroshock test induces tonic seizures with an electrical stimulus.)

The test system of series [7] is Mus musculus. The experiment in a line: Anticonvulsant activity in intraperitoneally dosed Albino Swiss CD1 mouse assessed as time to peak effect after 2 hrs by subcutaneous pentylenetetrazole test. Format: functional.
Series [8] relates to Mus musculus. The experiment in a line: Anticonvulsant activity in intraperitoneally dosed Albino Swiss CD1 mouse assessed as time to peak effect by maximal electroshock test. The class given is functional.
The species entered for series [9] is Mus musculus. Put plainly: Protective index, ratio of neurotoxic TD50 in Albino Swiss CD1 mouse by rotarod test to anticonvulsant ED50 in Albino Swiss CD1 mouse by maximal electroshock test. In outline:
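The protective index is the rotarod TD50 divided by the MES or scPTZ ED50. Each value came from ip dosing in male CD-1 mice with probit analysis, and the reference drugs were tested under the same conditions.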

The test system of series [10] is Mus musculus. Put plainly: Anticonvulsant activity in intraperitoneally dosed Albino Swiss CD1 mouse by maximal electroshock test. Format: functional. To be noted: Albino Swiss CD1, ip. The procedure, abridged: (§3)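 Male CD-1 mice were dosed ip (0.1 mL/10 g, methylcellulose vehicle), at least four dose groups of 6 mice each. Protection in MES meant no hindlimb tonic extension after a 25 mA, 50 Hz, 0.2 s ear-electrode shock. Protection in scPTZ meant no clonus over 30 min.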

A short description of series [11]: Neurological toxicity in intraperitoneally dosed Albino Swiss CD1 mouse by rotarod test. Format: organism-based. To be noted: in vivo, ip. The procedure, abridged:
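Mice trained on the rotarod were given various ip doses, four groups in all, and tested at 10 rpm. Failure to stay on the rod for at least 1 min indicated neurotoxicity.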

Series [12] deals with Mus musculus. The experiment in a line: Anticonvulsant activity in intraperitoneally dosed Albino Swiss CD1 mouse after 0.5 hrs by maximal electroshock test. The class given is functional. In outline:
as §3

Series [13] has as its system Mus musculus. Put plainly: Anticonvulsant activity in intraperitoneally dosed Albino Swiss CD1 mouse by subcutaneous pentylenetetrazole test. Format: functional. In outline:
as §3

Calls of active or inactive are those of the source. No cut-off for these calls is given here.

The values that follow come from ChEMBL document CHEMBL3400073, “Design, synthesis and biological evaluation of new hybrid anticonvulsants derived from N-benzyl-2-(2,5-dioxopyrrolidin-1-yl)propanamide and 2-(2,5-dioxopyrrolidin-1-yl)butanamide derivatives” (Bioorg Med Chem, 2015).

As for `CC(C(=O)NCC1CCCCC1)N1C(=O)CCC1=O` (configuration not stated), the result in series [1], in [3], in series [5] and in series [6] was inactive. Also, the Activity result in series [2] and in series [4] was “Non-toxic” in each case.
As to `CCC(C(=O)NCC1CCCCC1)N1C(=O)CCC1=O` (racemic), the outcome in series [1], in series [3], in [5] and in series [6] was inactive. For the same compound, the Activity entry in series [2] and in series [4] was “Non-toxic” each time.
The term ED50 denotes the dose that gives a 50% effect, or the effect in half of the subjects. The low end stands for an effect at a small dose, the high end for a need for a large dose. A word on the TD50: it is the dose at which the toxic effect under study appears in half of the subjects. With `CC1CC(=O)N(C(C)C(=O)NCc2ccccc2F)C1=O` (racemic), the Time in [7] and in series [8] was 0.5 h throughout. Besides, the “Ratio TD50/ED50” value in [9] was 2.97. The outcome in series [1], in series [3] and in series [5] was inactive. Moreover, the Activity result in [2] and in series [4] was “Non-toxic” each time. The compound further yielded an ED50 in series [10] of 80.5 mg/kg. This compound gave a TD50 in series [11] of 239 mg/kg. In series [12], this compound registered an MED50 of 100 mg/kg.
For `CC1CC(=O)N(C(C)C(=O)NCc2cccc(Cl)c2)C1=O` (racemic), the Time in series [7] and in [8] was 0.5 h each time. Further, the “Ratio TD50/ED50” value in [9] is recorded as 2.73. Also, the outcome in series [1], in series [3] and in [5] was inactive. Moreover, the Activity entry in [2] and in [4] was “Non-toxic” in each case. The compound also returned an ED50 in series [10] of 90.3 mg/kg. This compound also returned a TD50 in series [11] of 247 mg/kg. The compound further displayed an MED50 in [12] of 100 mg/kg.
Consider `CC1CC(=O)N(C(C)C(=O)NCc2ccccc2C(F)(F)F)C1=O` (racemic), for which the result in series [1], in series [3], in series [5] and in series [6] was inactive. Moreover, the Activity result in series [2] and in series [4] was “Non-toxic” throughout.
For `CC1CC(=O)N(C(C)C(=O)NCC2CCCCC2)C1=O` (racemic), the result in [1], in series [3], in series [5] and in [6] was inactive. Moreover, the Activity entry in series [2] and in series [4] was “Non-toxic” in each case.
Regarding `CCC1(C)CC(=O)NC1=O` (configuration not stated) [ETHOSUXIMIDE], the Time in [7] and in [8] was 0.25 h throughout. This compound showed an ED50 in series [10] of more than 500 mg/kg.
`NC(=O)N1c2ccccc2C=Cc2ccccc21` [CARBAMAZEPINE]: the Time in series [7] and in series [8] was 0.5 h throughout. Further, the “Ratio TD50/ED50” value in series [9] is listed as 3.47. Further, the ED50 in series [10] is 14.2 mg/kg; in series [13], more than 100 mg/kg. The compound also displayed a TD50 in series [11] of 49.3 mg/kg.
In the case of `CC(C(=O)NCc1ccc(F)cc1)N1C(=O)CCC1=O` (racemic), the result in series [1], in series [3], in [5] and in series [6] was inactive. Also, the Activity entry in series [2] and in series [4] was “Non-toxic” each time.
Regarding `CC1CC(=O)N(C(C)C(=O)NCc2cccc(C(F)(F)F)c2)C1=O` (racemic), the result in series [1], in series [3], in series [5] and in [6] was inactive. Further, the Activity entry in [2] and in series [4] was “Non-toxic” in each case.
As to `CC(C(=O)NCc1cccc(C(F)(F)F)c1)N1C(=O)CCC1=O` (racemic), the Time in [7] and in [8] was 0.5 h each time. Also, the “Ratio TD50/ED50” value in series [9] came out at 3.59. Further, the outcome in [1], in series [3] and in series [5] was inactive. Moreover, the Activity entry in [2] and in series [4] was “Non-toxic” throughout. Besides, in series [10], the ED50 amounted to 92.4 mg/kg. The TD50 in [11] came to 332 mg/kg. The compound further registered an MED50 in [12] of 100 mg/kg.
In the case of `CC1CC(=O)N(C(C)C(=O)NCc2ccc(F)cc2)C1=O` (racemic), the result in series [1], in series [3], in series [5] and in [6] was inactive. For the same compound, the Activity entry in [2] and in series [4] was “Non-toxic” throughout.
Consider `CCCC(CCC)C(=O)O` [VALPROIC ACID], for which the Time in series [7] and in series [8] was 0.5 h in each case.
As to `CC(C(=O)NCc1ccccc1Cl)N1C(=O)CCC1=O` (racemic), the Time in series [7] and in series [8] was 0.5 h in each case. Further, the “Ratio TD50/ED50” value in series [9] amounted to 4.57. Further, the result in series [1], in series [3] and in series [5] was inactive. Also, the Activity entry in [2] and in [4] was “Non-toxic” throughout. In [10], this compound registered an ED50 of 74.5 mg/kg. For the same compound, the TD50 in series [11] was 340 mg/kg. Also, the MED50 in series [12] was found to be 100 mg/kg.
For the compound `CC1CC(=O)N(C(C)C(=O)NCc2ccc(Cl)cc2)C1=O` (racemic), the result in series [1], in series [3], in [5] and in series [6] was inactive. The Activity entry in series [2] and in [4] was “Non-toxic” throughout.
Regarding `CC1CC(=O)N(C(C)C(=O)NCc2cccc(F)c2)C1=O` (racemic), the Time in series [7] and in series [8] was 0.5 h each time. Also, the “Ratio TD50/ED50” value in series [9] was found to be 2.29. Further, the outcome in series [1], in [3] and in series [5] was inactive. The Activity result in series [2] and in series [4] was “Non-toxic” each time. In addition, the 50% effect level in series [10] (ED50) was put at a dose of 130 mg/kg. In [11], this compound returned a TD50 of 297 mg/kg. This compound registered an MED50 in [12] of 100 mg/kg.
In the case of `CC(C(=O)NCc1ccccc1C(F)(F)F)N1C(=O)CCC1=O` (racemic), the outcome in [1], in series [3], in [5] and in series [6] was inactive. For the same compound, the Activity entry in series [2] and in [4] was “Non-toxic” in each case.
Regarding `COC[C@@H](NC(C)=O)C(=O)NCc1ccccc1` [LACOSAMIDE], the Time in [7] and in series [8] was 0.5 h each time. Further, the results for the ED50 in series [10] and in [13] were 9.24 mg/kg and more than 500 mg/kg, respectively.
As to `CC(C(=O)NCc1cccc(F)c1)N1C(=O)CCC1=O` (racemic), the Time in [7] and in series [8] was 0.5 h throughout. Also, in [9], the “Ratio TD50/ED50” value is given as more than 6.46. The outcome in series [1], in series [3] and in [5] was inactive. For the same compound, the Activity entry in series [2] and in series [4] was “Non-toxic” each time. Besides, the ED50 in series [10] worked out at 77.4 mg/kg. In series [11], this compound came in with a TD50 of more than 500 mg/kg. The compound further yielded an MED50 in series [12] of 100 mg/kg.
For the compound `CC(C(=O)NCc1cccc(Cl)c1)N1C(=O)CCC1=O` (racemic), the Time in [7] and in series [8] was 0.5 h throughout. Besides, the “Ratio TD50/ED50” value in [9] was 4.23. In addition, the outcome in series [1], in series [3] and in [5] was inactive. In addition, the Activity entry in [2] and in series [4] was “Non-toxic” throughout. The compound further showed an ED50 in [10] of 82 mg/kg. The same compound registered a TD50 in [11] of 347 mg/kg. In [12], this compound came in with an MED50 of 100 mg/kg.
Take `CC1CC(=O)N(C(C)C(=O)NCc2ccccc2Cl)C1=O` (racemic): the Time in series [7] and in series [8] was 0.5 h in each case. In addition, the “Ratio TD50/ED50” value in series [9] was 3.2. Besides, the result in [1], in [3] and in [5] was inactive. The Activity result in series [2] and in [4] was “Non-toxic” each time. For the same compound, the ED50 in [10] turned out to be 85.8 mg/kg. In addition, in [11], the TD50 is 275 mg/kg. The compound also yielded an MED50 in series [12] of 100 mg/kg.
